Assay results as given in ChEMBL document CHEMBL1121900, “Analgesic narcotic antagonists. 9. 6-Methylene-8 beta-alkyl-N-(cycloalkylmethyl)-3-hydroxy- or -methoxymorphinans” (1981).
Activity calls are given as the source filed them. The calls are words filed in the database; no cut-off is given here.

These molecules were tested on Mus musculus (assay: Inhibition of acetic acid induced mouse writhing assay following s.c. administration.). Conditions: sc.
Assay type: functional

Q: With `C=C1C[C@H](C)C2C3Cc4ccc(OC)cc4C2(CCN3CC2CC2)C1` (stereo partly specified) as the molecule, how does the ED50 read?
A: 9.5 µmol/kg

Q: For `C=CCN1CC[C@]23c4c5ccc(O)c4O[C@H]2[C@@H](O)C=C[C@H]3[C@H]1C5` [NALORPHINE], which ED50 is on record?
A: 3.5 µmol/kg

Q: For `O=C1CCC2C3Cc4ccc(O)cc4C2(CCN3CC2CC2)C1` (stereo unspecified), which ED50 is on record?
A: 3.3 µmol/kg

Q: Which ED50 does the source give for `C=C1C[C@H](C)C2C3Cc4ccc(O)cc4C2(CCN3CC2CCC2)C1` (stereo partly specified) here?
A: 0.53 µmol/kg

Q: `C=C1C[C@H](C)C2C3Cc4ccc(OC)cc4C2(CCN3CC2CCC2)C1` (stereo partly specified) was tested. Which ED50 did it give?
A: 16.5 µmol/kg

Q: With `C[C@H]1CC(=O)CC23CCN(CC4CCC4)C(Cc4ccc(O)cc42)C13` (stereo partly specified) as the molecule, how does the ED50 read?
A: 0.29 µmol/kg

Q: For `C=C1CCC2C3Cc4ccc(O)cc4C2(CCN3CC2CCC2)C1` (stereo unspecified), which ED50 is on record?
A: 0.22 µmol/kg

Q: With `C=C1CCC2C3Cc4ccc(O)cc4C2(CCN3CC2CC2)C1` (stereo unspecified) as the molecule, how does the ED50 read?
A: 1.2 µmol/kg

Q: With `CC[C@H]1CC(=O)CC23CCN(CC4CCC4)C(Cc4ccc(O)cc42)C13` (stereo partly specified) as the molecule, how does the ED50 read?
A: 0.54 µmol/kg

Q: For `COc1ccc2c(c1)C13CCN(CC4CCC4)C(C2)C1[C@@H](C)CC(=O)C3` (stereo partly specified), which ED50 is on record?
A: 1.38 µmol/kg

Q: With `C=C1C[C@H](C)C2C3Cc4ccc(O)cc4C2(CCN3CC2CC2)C1` (stereo partly specified) as the molecule, how does the ED50 read?
A: 5.3 µmol/kg

Q: How did the ED50 turn out when `CC(C)=CCN1CC[C@]2(C)c3cc(O)ccc3C[C@H]1[C@H]2C` [(+)-PENTAZOCINE] was run?
A: 12.9 µmol/kg

Q: Which ED50 does the source give for `C=C1CCC2C3Cc4ccc(OC)cc4C2(CCN3CC2CCC2)C1` (stereo unspecified) here?
A: 3.2 µmol/kg

Q: Which ED50 does the source give for `C=C1C[C@H](CC)C2C3Cc4ccc(O)cc4C2(CCN3CC2CCC2)C1` (stereo partly specified) here?
A: > 28 µmol/kg

Q: How did the ED50 turn out when `C[C@H]1CC(=O)CC23CCN(CC4CC4)C(Cc4ccc(O)cc42)C13` (stereo partly specified) was run?
A: 10.2 µmol/kg

Q: `O=C1CC[C@@]2(O)[C@H]3Cc4ccc(O)c5c4[C@@]2(CCN3CC2CC2)[C@H]1O5` [NALTREXONE] was tested. Which ED50 did it give?
A: > 28 µmol/kg

The molecules below were run on Mus musculus (assay: Inhibition of acetic acid induced mouse writhing assay following s.c. administration; Inactive at 30 uMol/kg.). Conditions: 30 uM.
Assay type: functional, organism-based

Q: Which ED50 does the source give for `C=C1C[C@H](CC)C2C3Cc4ccc(O)cc4C2(CCN3CC2CC2)C1` (stereo partly specified) here?
A: inactive

These molecules were tested against T1, Opioid receptor (Rattus norvegicus) (UniProt P33533+P34975+P33535) (assay: Inhibition of morphine analgesia in modified rat tail flick test; Inactive at 25 uMol/kg.). Conditions: 25 uM.
T1 sequence (P33533 whole entry, looked up): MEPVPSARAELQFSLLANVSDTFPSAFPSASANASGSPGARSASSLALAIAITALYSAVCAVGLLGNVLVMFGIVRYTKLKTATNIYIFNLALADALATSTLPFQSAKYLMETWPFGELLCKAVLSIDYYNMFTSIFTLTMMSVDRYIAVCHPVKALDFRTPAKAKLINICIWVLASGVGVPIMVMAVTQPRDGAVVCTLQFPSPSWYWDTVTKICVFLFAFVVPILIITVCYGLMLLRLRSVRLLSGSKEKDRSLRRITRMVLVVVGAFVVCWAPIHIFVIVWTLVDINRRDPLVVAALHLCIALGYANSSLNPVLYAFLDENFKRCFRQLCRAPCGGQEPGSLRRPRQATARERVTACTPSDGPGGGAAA
T1 sequence (P33535 whole entry, looked up): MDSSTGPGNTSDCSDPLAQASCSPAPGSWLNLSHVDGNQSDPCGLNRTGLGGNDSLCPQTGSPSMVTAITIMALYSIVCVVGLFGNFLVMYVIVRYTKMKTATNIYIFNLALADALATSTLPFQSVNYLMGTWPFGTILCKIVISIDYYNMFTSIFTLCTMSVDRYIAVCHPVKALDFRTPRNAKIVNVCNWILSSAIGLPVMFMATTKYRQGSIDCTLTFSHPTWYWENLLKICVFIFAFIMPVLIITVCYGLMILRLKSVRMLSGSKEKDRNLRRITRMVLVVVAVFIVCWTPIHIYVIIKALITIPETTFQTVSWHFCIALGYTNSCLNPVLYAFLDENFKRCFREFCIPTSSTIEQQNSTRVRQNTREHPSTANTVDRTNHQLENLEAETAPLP
T1 sequence (P34975 whole entry, looked up): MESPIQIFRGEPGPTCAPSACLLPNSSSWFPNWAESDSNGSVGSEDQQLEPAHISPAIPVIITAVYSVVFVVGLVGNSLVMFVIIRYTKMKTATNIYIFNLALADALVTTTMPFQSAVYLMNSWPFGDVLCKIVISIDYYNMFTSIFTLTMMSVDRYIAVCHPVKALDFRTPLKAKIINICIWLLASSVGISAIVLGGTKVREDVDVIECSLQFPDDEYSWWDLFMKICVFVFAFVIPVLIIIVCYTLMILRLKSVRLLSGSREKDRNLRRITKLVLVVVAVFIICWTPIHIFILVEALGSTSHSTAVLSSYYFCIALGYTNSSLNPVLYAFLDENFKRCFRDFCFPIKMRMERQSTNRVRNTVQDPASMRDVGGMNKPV
Assay type: functional

Q: For `O=C1CCC2C3Cc4ccc(O)cc4C2(CCN3CC2CCC2)C1` (stereo unspecified), which ED50 is on record?
A: inactive

Q: Which ED50 does the source give for `COc1ccc2c(c1)C13CCN(CC4CCC4)C(C2)C1CCC(=O)C3` (stereo unspecified) here?
A: inactive

The molecules below were run against T1, Opioid receptor (Rattus norvegicus) (assay: Inhibition of morphine analgesia in modified rat tail flick test.). Conditions: not given.
Assay type: functional
Outline: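 Narcotic antagonist activity measured by modified rat tail-flick against an ED80 dose of morphine. Free bases dissolved by dropwise 1 N HCl, then diluted. At least five rats per dose and at least three doses per drug; AD50 determined.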

Q: `C=C1C[C@H](C)C2C3Cc4ccc(OC)cc4C2(CCN3CC2CC2)C1` (stereo partly specified) was tested. Which ED50 did it give?
A: 11.3 µmol/kg

Q: For `C=CCN1CC[C@]23c4c5ccc(O)c4O[C@H]2[C@@H](O)C=C[C@H]3[C@H]1C5` [NALORPHINE], which ED50 is on record?
A: 2.5 µmol/kg

Q: Which ED50 does the source give for `COc1ccc2c(c1)[C@]13CCN(CC4CC4)[C@H](C2)[C@@H]1[C@@H](C)CC(=O)C3` here?
A: 4.3 µmol/kg

Q: Which ED50 does the source give for `O=C1CCC2C3Cc4ccc(O)cc4C2(CCN3CC2CC2)C1` (stereo unspecified) here?
A: 7.4 µmol/kg

Q: Which ED50 does the source give for `C=C1C[C@H](C)C2C3Cc4ccc(O)cc4C2(CCN3CC2CCC2)C1` (stereo partly specified) here?
A: 2.5 µmol/kg

Q: With `Oc1ccc2c(c1)[C@@]13CCCC[C@@]1(O)[C@@H](C2)N(CC1CCC1)CC3` as the molecule, how does the ED50 read?
A: 2 µmol/kg

Q: Which ED50 does the source give for `C=C1C[C@H](C)C2C3Cc4ccc(OC)cc4C2(CCN3CC2CCC2)C1` (stereo partly specified) here?
A: 14.1 µmol/kg

Q: Which ED50 does the source give for `C[C@H]1CC(=O)CC23CCN(CC4CCC4)C(Cc4ccc(O)cc42)C13` (stereo partly specified) here?
A: 2.8 µmol/kg

Q: Which ED50 does the source give for `C=C1CCC2C3Cc4ccc(O)cc4C2(CCN3CC2CCC2)C1` (stereo unspecified) here?
A: > 24 µmol/kg

Q: For `C[C@H]1[C@H]2Cc3ccc(O)cc3[C@]1(C)CCN2CC1CC1`, which ED50 is on record?
A: 0.81 µmol/kg

Q: `C=C1CCC2C3Cc4ccc(O)cc4C2(CCN3CC2CC2)C1` (stereo unspecified) was tested. Which ED50 did it give?
A: 0.37 µmol/kg

Q: Which ED50 does the source give for `CC[C@H]1CC(=O)CC23CCN(CC4CCC4)C(Cc4ccc(O)cc42)C13` (stereo partly specified) here?
A: 0.82 µmol/kg

Q: `COc1ccc2c(c1)C13CCN(CC4CCC4)C(C2)C1[C@@H](C)CC(=O)C3` (stereo partly specified) was tested. Which ED50 did it give?
A: 16.4 µmol/kg

Q: With `CC[C@H]1CC(=O)CC23CCN(CC4CC4)C(Cc4ccc(O)cc42)C13` (stereo partly specified) as the molecule, how does the ED50 read?
A: 4.7 µmol/kg

Q: How did the ED50 turn out when `C=C1C[C@H](C)C2C3Cc4ccc(O)cc4C2(CCN3CC2CC2)C1` (stereo partly specified) was run?
A: 0.89 µmol/kg

Q: Which ED50 does the source give for `CC(C)=CCN1CC[C@]2(C)c3cc(O)ccc3C[C@H]1[C@H]2C` [(+)-PENTAZOCINE] here?
A: 36.4 µmol/kg

Q: `C=C1CCC2C3Cc4ccc(OC)cc4C2(CCN3CC2CCC2)C1` (stereo unspecified) was tested. Which ED50 did it give?
A: > 20 µmol/kg

Q: How did the ED50 turn out when `C=C1C[C@H](CC)C2C3Cc4ccc(O)cc4C2(CCN3CC2CCC2)C1` (stereo partly specified) was run?
A: 21.2 µmol/kg

Q: How did the ED50 turn out when `C=C1C[C@H](CC)C2C3Cc4ccc(O)cc4C2(CCN3CC2CC2)C1` (stereo partly specified) was run?
A: 2.8 µmol/kg

Q: How did the ED50 turn out when `C[C@H]1CC(=O)CC23CCN(CC4CC4)C(Cc4ccc(O)cc42)C13` (stereo partly specified) was run?
A: 1.8 µmol/kg

Each molecule was assayed on Mus musculus (assay: Inhibition of acetic acid induced mouse writhing assay following s.c. administration; Inactive at 50 uMol/kg.). Conditions: 50 uM.
Assay type: functional, organism-based

Q: `CC[C@H]1CC(=O)CC23CCN(CC4CC4)C(Cc4ccc(O)cc42)C13` (stereo partly specified) was tested. Which ED50 did it give?
A: inactive

What follows are molecules tested on Mus musculus (assay: Inhibition of acetic acid induced mouse writhing assay following s.c. administration; Inactive.). Conditions: not given.
Assay type: functional, organism-based

Q: `C=CCN1CC[C@]23c4c5ccc(O)c4O[C@H]2C(=O)CC[C@@]3(O)[C@H]1C5` was tested. Which ED50 did it give?
A: inactive
